Assay results as given in ChEMBL document CHEMBL4196161, “Lead Optimization of 5-Aryl Benzimidazolone- and Oxindole-Based AMPA Receptor Modulators Selective for TARP γ-8” (ACS Med Chem Lett, 2018).
Values after ≈ are worked out from the molar mass of the structure shown.

Legend:
[1] = biological target: GRIA1/CACNG8 (Homo sapiens, UniProt P42261+Q8WXS5); assay: Modulation of recombinant human GluA1 flop isoform/TARPgamma8 expressed in HEK293F cells assessed as blockade of glutamate-induced calcium flux by calcium 5/6 dye based FLIPR assay; format: cell-based
GRIA1/CACNG8, sequence (P42261 whole entry, the tested form may be a part, canonical isoform): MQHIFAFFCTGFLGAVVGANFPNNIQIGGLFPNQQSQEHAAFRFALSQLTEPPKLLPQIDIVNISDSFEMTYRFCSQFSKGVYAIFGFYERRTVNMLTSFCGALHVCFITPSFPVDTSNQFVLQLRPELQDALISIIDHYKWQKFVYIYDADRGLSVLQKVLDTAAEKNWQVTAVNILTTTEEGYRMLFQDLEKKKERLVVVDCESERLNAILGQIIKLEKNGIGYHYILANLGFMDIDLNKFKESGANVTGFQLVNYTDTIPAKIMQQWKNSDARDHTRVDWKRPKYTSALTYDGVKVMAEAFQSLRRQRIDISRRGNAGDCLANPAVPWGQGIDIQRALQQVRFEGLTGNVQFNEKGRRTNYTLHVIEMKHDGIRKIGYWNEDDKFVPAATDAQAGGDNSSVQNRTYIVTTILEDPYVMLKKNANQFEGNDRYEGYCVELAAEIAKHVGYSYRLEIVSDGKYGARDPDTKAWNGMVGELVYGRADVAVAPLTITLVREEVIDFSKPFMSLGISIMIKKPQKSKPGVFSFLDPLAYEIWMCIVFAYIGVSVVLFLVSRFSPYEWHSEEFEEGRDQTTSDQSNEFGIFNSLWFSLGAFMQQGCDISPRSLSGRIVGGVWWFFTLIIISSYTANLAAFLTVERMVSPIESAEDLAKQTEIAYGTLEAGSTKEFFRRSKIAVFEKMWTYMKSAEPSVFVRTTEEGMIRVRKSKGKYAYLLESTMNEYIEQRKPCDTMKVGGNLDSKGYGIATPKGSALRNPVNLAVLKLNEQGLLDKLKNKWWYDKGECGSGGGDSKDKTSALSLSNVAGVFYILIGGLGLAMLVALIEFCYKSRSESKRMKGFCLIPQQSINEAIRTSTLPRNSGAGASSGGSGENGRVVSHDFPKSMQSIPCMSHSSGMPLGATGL
GRIA1/CACNG8, sequence (Q8WXS5 whole entry, the tested form may be a part, canonical isoform): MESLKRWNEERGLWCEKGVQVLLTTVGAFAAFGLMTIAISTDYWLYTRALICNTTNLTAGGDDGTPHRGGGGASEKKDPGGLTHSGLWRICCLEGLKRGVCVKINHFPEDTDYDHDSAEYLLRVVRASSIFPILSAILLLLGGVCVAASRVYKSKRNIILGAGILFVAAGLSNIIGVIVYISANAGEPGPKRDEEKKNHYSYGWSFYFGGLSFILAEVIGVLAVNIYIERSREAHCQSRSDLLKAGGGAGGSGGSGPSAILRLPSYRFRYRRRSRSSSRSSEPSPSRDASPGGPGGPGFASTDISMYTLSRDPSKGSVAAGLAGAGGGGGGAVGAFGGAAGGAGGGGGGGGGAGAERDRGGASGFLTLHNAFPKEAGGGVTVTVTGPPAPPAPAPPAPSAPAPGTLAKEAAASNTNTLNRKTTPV
Summary of the method: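 HEK-293 cells expressing a human GluA1o-γ-8 fusion construct; FLIPR calcium-flux read-out; pIC50 reported as mean and standard deviation of at least three assays run in triplicate.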

[2] = biological target: GRIA1/CACNG2 (Homo sapiens, UniProt P42261+Q9Y698); assay: Modulation of recombinant human GluA1 flop isoform/TARPgamma2 expressed in HEK293F cells assessed as blockade of glutamate-induced calcium flux by calcium 5/6 dye based FLIPR assay; format: cell-based
GRIA1/CACNG2, sequence (P42261 whole entry, canonical isoform): as the sequence (P42261 whole entry, the tested form may be a part, canonical isoform) above
GRIA1/CACNG2, sequence (Q9Y698 whole entry, canonical isoform): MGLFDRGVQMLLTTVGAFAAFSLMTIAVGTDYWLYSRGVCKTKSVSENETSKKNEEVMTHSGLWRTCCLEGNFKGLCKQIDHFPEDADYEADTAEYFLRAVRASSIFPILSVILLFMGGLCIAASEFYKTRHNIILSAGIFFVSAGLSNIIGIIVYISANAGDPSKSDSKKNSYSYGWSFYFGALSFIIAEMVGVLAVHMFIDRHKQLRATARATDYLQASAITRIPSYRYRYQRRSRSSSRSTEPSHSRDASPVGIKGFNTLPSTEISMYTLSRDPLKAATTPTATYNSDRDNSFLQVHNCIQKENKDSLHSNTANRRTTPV
Summary of the method: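 HEK-293 cells transiently expressing human GluA1o cotransfected with γ-2; FLIPR calcium-flux read-out; pIC50 reported; n = 1, run in triplicate.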

[3] = Hepatic extraction ratio in human liver microsomes at 1 uM measured after 60 mins in presence of NADPH by LC-MS/MS analysis; format: ADME, microsome; details: read-out: ERH
Summary of the method: (§1)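 Human or rat liver microsomal stability at 1 μM; results expressed as extraction ratio, i.e. predicted hepatic clearance divided by species-specific hepatic blood flow.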

[4] = Hepatic extraction ratio in rat liver microsomes at 1 uM measured after 60 mins in presence of NADPH by LC-MS/MS analysis; format: ADME, microsome; details: read-out: ERH; summary of the method: as §1
[5] = Apparent permeability across basolateral to apical side in MDCK-MDR1 cells at 5 uM measured after 60 mins by LC-MS/MS analysis; format: ADME, cell-based, Canis lupus familiaris; details: dog
Summary of the method: (§2)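 Bidirectional apparent permeability measured in Madin–Darby canine kidney cells transfected with the MDR1 (P-gp) gene; Papp reported in ×10–6 cm/s.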

[6] = Apparent permeability across apical to basolateral side in MDCK-MDR1 cells at 5 uM measured after 60 mins by LC-MS/MS analysis; format: ADME, cell-based, Canis lupus familiaris; details: dog; summary of the method: as §2
[7] = Thermodynamic solubility of the compound in simulated gastric fluid at pH 1.6 incubated under stirred condition for 3 days; format: physicochemical; details: read-out: Therm_solubility
Summary of the method: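 Thermodynamic solubility (μM) determined in simulated gastric fluid at pH 1.6 and in fasted state simulated intestinal fluid at pH 6.5.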

[8] = Thermodynamic solubility of the compound in fasted state simulated intestinal fluid at pH 6.5 incubated under stirred condition for 3 days; details: read-out: Therm_solubility
[9] = Oral bioavailability in Sprague-Dawley rat at 5 mg/kg administered as single dose by LC-MS/MS analysis; format: ADME, organism-based; details: in vivo
Summary of the method: (§3)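 Sprague–Dawley rats (n = 3/group) given compound as a solution in 20% HP-β-CD, 1 mg/kg i.v. and 5 mg/kg p.o.; plasma pharmacokinetics derived from these arms.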

[10] = Clearance in Sprague-Dawley rat at 1 mg/kg, iv administered as single dose by LC-MS/MS analysis; format: ADME, organism-based; details: in vivo
Summary of the method: (§4)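 Single 1 mg/kg i.v. dose as a solution to Sprague–Dawley rats (n = 3/group); vehicle 20% HP-β-CD in one study series, 1:1 PEG400/H2O in the other; plasma PK parameters derived.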

[11] = Ratio of unbound brain to plasma concentration in Sprague-Dawley rat at 1 mg/kg, iv or 5 mg/kg, po administered as single dose by LC-MS/MS analysis; format: ADME, organism-based; details: brain and plasma, read-out: K(p,uu,brain)
[12] = Protein binding in human plasma assessed as unbound fraction at 1 uM measured after 6 hrs by equilibrium dialysis method; format: ADME, cell-free
Summary of the method: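 Human or rat plasma protein binding at 1 μM compound, expressed as fraction unbound (fub).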

[13] = Volume of distribution at steady state in Sprague-Dawley rat at 1 mg/kg, iv or 5 mg/kg, po administered as single dose by LC-MS/MS analysis; format: ADME, organism-based; details: in vivo, read-out: Vdss; summary of the method: as §4
[14] = Half life in Sprague-Dawley rat at 1 mg/kg, iv administered as single dose by LC-MS/MS analysis; format: ADME, organism-based; details: in vivo; summary of the method: as §4
[15] = Cmax in Sprague-Dawley rat at 5 mg/kg, po administered as single dose by LC-MS/MS analysis; format: ADME, organism-based; design: dose 5 mg/kg, route oral; details: in vivo; summary of the method: as §3
[16] = tested on: Rattus norvegicus; assay: Ex vivo receptor occupancy at GluA/TARPgamma8 in po dosed Sprague-Dawley rat assessed as plasma concentration causing 50% reduction in [3H]JNJ-56022486 receptor labeling in hippocampus at Tmax by autoradiography; format: functional, organism-based
Summary of the method: (§5)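 Oral dose–response in Sprague–Dawley rats, n = 3/dose (8 doses in one study; vehicle 0.5% HPMC or 20% HP-β-CD); hippocampal occupancy measured at Tmax by ex vivo autoradiography using [3H]-12; EC50 expressed against plasma (ng/mL) or brain (ng/g) exposure, ED50 against dose.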

[17] = tested on: Rattus norvegicus; assay: Ex vivo receptor occupancy at GluA/TARPgamma8 in po dosed Sprague-Dawley rat assessed as brain concentration causing 50% reduction in [3H]JNJ-56022486 receptor labeling in hippocampus at Tmax by autoradiography; format: functional, organism-based; summary of the method: as §5
[18] = tested on: Rattus norvegicus; assay: Ex vivo receptor occupancy at GluA/TARPgamma8 in po dosed Sprague-Dawley rat assessed as reduction in [3H]JNJ-56022486 receptor labeling in hippocampus measured within 10 mins by autoradiography; format: functional

SMILES | IC50 [1] [nM] | IC50 [2] [nM] | hepatic extraction ratio at 1 h, 1 µM [3] | hepatic extraction ratio at 1 h, 1 µM [4] | Papp B→A at 1 h, 5 µM [5] [×10⁻⁶ cm/s] | Papp A→B at 1 h, 5 µM [6] [×10⁻⁶ cm/s] | solubility thermodynamic at 72 h [7] [µM] | solubility thermodynamic at 72 h [8] [µM] | bioavailability [9] [%] | clearance [10] [mL/min/kg] | Kp uu [11] | fraction unbound at 6 h, 1 µM [12] | Vd [13] [L/kg] | half-life [14] [h] | Cmax [15] [ng/mL] | EC50 [16] [µg/mL] | EC50 [17] [ng/g] | ED50 [18] [mg/kg]
N#Cc1cccc(Cl)c1-c1ccc2[nH]c(=O)[nH]c2c1 | 251 | > 10000 | < 0.3 | < 0.2 | 70 | 14 | < 4 | 5 (≈ 1.35 µg/mL) | – | – | – | – | – | – | – | – | – | –
Cc1cccc(C)c1-c1ccc2[nH]c(=O)[nH]c2c1 | – | > 10000 | 0.3 | 0.5 | 34 | 42 | 5 (≈ 1.19 µg/mL) | 276 (≈ 65.8 µg/mL) | 68 | 9 | 0.3 | – | – | – | – | – | – | –
O=c1[nH]c2ccc(-c3c(Cl)cccc3OC(F)(F)F)cc2o1 | 2510 | – | – | – | – | – | – | – | – | – | – | – | – | – | – | – | – | –
N#CCc1cccc(Cl)c1-c1ccc2[nH]c(=O)[nH]c2c1 | 10 | > 10000 | < 0.3 | 0.6 | 70 | 6.6 | 26 (≈ 7.38 µg/mL) | 230 (≈ 65.3 µg/mL) | – | – | – | – | – | – | – | – | – | –
O=C1Cc2cc(-c3c(Cl)cccc3OC(F)(F)F)cc(F)c2N1 | 2.51 | – | – | – | – | – | – | – | – | – | – | – | – | – | – | – | – | –
O=c1[nH]c2ccc(-c3c(Cl)cccc3C3CC3)cc2[nH]1 | – | > 10000 | < 0.3 | 0.5 | 18 | 10 | < 4 | 90 (≈ 25.6 µg/mL) | 121 | 21 | 0.3 | 0.2 | 4.6 | 2.7 | 502 | 0.486 (≈ 1.71 µM) | 1611 | 3.2
Cc1ccccc1-c1ccc2c(c1)CC(=O)N2 | 2510 | > 10000 | – | – | – | – | – | – | – | – | – | – | – | – | – | – | – | –
